Measurements published in the EternaBench riboswitch data.

Test system: MS2 coat protein
Experiment: apparent Kd, MS2 coat protein; higher = weaker binding; RNA-MaP array; FMN 200 µM where present
How it was run: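 Designs were transcribed by stalled E. coli RNA polymerase on Illumina sequencing-chip clusters. They were titrated with SNAP-549-labelled MS2 coat protein from 0.7 or 1.5 nM, doubling to 3 µM, without and then with constant ligand. Buffer: 100 mM Tris-HCl pH 7.5, 80 mM KCl, 4 mM MgCl2, BSA, DTT, yeast tRNA, Tween-20. Green signal was normalised to red-channel RNA signal and control-cluster median Fmax. Apparent Kd is the median of filtered per-cluster binding-curve fits.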

[1] = designed as: ON switch for flavin mononucleotide, no ligand
[2] = ligand present: flavin mononucleotide, designed as: ON switch for flavin mononucleotide
[3] = designed as: OFF switch for flavin mononucleotide, no ligand
[4] = ligand present: flavin mononucleotide, designed as: OFF switch for flavin mononucleotide

Row | Sequence | apparent Kd [1] | apparent Kd [2] | apparent Kd [3] | apparent Kd [4]
1 | AUUUAGUGCGAGAAGGCGUGGUCACAUGAGGAUCACCCAUGUCAGUACACGAGGAUAUCGAUUCACUGUAUAAACACAAGUGAC | 53.8 nM | 6.22 nM | – | –
2 | ACAUGAUCAGGAUAUACAUGAGGAUCACCCAUGUUUAUCAAAAAAGGGCCUUCUACAUGUAGAAGGGAUCUUGU | – | – | 14.8 nM | 15.1 nM
3 | CUCGGCGAGGGAGGAUAUCCCUAUGAGGCGGUGCAGCUCGGGAACAUGAGGAUCACCCAUGUAGCGGAGAAGGCCCAUACGCCU | – | – | 9.59 nM | 34.5 nM
4 | GUGGCACAUGAGGAUCACCCAUGUAGGUAGAACAUAGGAUAUCACCAACAAAAUACCUGGUGAGAAGGAUGAUGCC | 166 nM | 59.8 nM | – | –
5 | GCUCUGCGAGGAUAUACAUGAGGAUCACCCAUGUGCGAGUUACUUGUGAGGUCGGUUGGUAGAAGGCGCGGAGG | – | – | 106 nM | 89.8 nM
6 | GUGGUCAGACAUGAGGAUCACCCAUGUGGAAUAAAUAACACACAGGAUAUGUAAUAUAGGAUAUAACAGAAGGGUGGAUUGGUG | 318 nM | 168 nM | – | –
7 | GCGUAUAUAUGAUUUAUAAAACAGUCAGAAGGUGAGAAGACGACAUGAGGAUCACCCAUGUUAUUCAAGGAUAUGAUAAUGCGC | 13.1 nM | 7.74 nM | – | –
8 | UUAAGUCAUGUAGGAUAUCCGAGGCGAAGCGUUGGAGAAGGACAUGAGGAUCACCCAUGUUCUAGCGUCUGAGUACAGAUGCAA | – | – | 22.7 nM | 33.7 nM
9 | UGGUACUAGGGAGGAUAUGGGAAGAUACAUGAGGAUCACCCAUGUUUACGAAUGCCGAGAGGCAACUAGAAGGCCCUAGUACCU | 315 nM | 19.5 nM | – | –
10 | UGUCGGAGCAGAGGAUAUUACAUGAGGAUCACCCAUGUAUGAACCAAUAGCUCGAAACAGCAAUGUAAGAAGGCUGCUCCGACA | – | – | 6.38 nM | 69.9 nM
11 | AUUUAGAGAGGAUAUAUUAUGUGAAACAUGAGGAUCACCCAUGUAAUAUGAUGGAUAUAAAUAGAAGGCUCAUUUA | – | – | 33 nM | 24.4 nM
12 | CGGUCGAUGUAAGGAUAUCGACUGGAAUACAGUCGAGAAGGUACAUGAGGAUCACCCAUGUAAUCCUAAUAAUAAUAACGACCG | – | – | 11.1 nM | 17.4 nM
13 | GGGCGUAAUACAUGAGGAUCACCCAUGUCAGAAAGGGUAAUCAGAAGGUACUAUUAGAGAAAGAGUAAGGAUAUGAAUACGCCC | 876 nM | 169 nM | – | –
14 | AAUUUACAGGGAGGAUAUACAUGAGGAUCACCCAUGUAAUCAUAUGAUAUUUUUUUUGUAUGAGUGUAGAAGGCCCAAAUACCA | – | – | 11.5 nM | 13 nM
15 | AUAUAGUCAGGAUAUCGAAGUGAGUGUUGGUGGGUAAGGUACGAGAAGGGACAUGAGGAUCACCCAUGUAGGAA | – | – | 59.7 nM | 44.1 nM
16 | CCUCAUUGGCAGGAUAUCAGCACUAACGUGGUAUGAGAAGGGUCGACAUGAGGAUCACCCAUGUCAAUUGUCUG | – | – | 31.2 nM | 122 nM
17 | CGAGGCGUACAUGAGGAUCACCCAUGUACCUAACAACAAAGCAAGGAUAUCCUGGCUAUAAUACAGGAGAAGGUGUGGUCCUUA | – | 178 nM | – | –
18 | CGGGUGGUCCUCCGGGAUUGGACACAGGAUAUCCGCGAAAACAUGAGGAUCACCCAUGUAUAUGAGGAGAAGGGUGGACGAAGA | 56.2 nM | 15.6 nM | – | –
19 | GGAAAACAUGAGGAUCACCCAUGUGAGGAUAUCGAUGUCCAGGGCCUGGUGCGGGACUCGAGAAGGCACUGGGA | – | – | 62.9 nM | 126 nM

Row | Sequence | apparent Kd [1] | apparent Kd [2] | apparent Kd [3] | apparent Kd [4]
20 | GUUGCUAUCGGAGGAUAUUCAUACCGGAAACGGACAUGAGGAUCACCCAUGUGCGGAAACGCUUGGGAGAAGGCCGAUAGCAAC | 210 nM | 22.1 nM | – | –
21 | AUUUCGUUAUCAGGAUAUGGACAGGCCUGUCCGUAUUGAGACAGUAACAUGAGGAUCACCCAUGUCCAGAAGGGAUCGAAGUAU | – | – | 57 nM | 46.7 nM
22 | UCGGCGCGAGGAUAUACGUUUGCUUUUUAGGGUCGUGGCGUACAUGAGGAUCACCCAUGUAGAAGGCGCGCCGC | – | – | 16.9 nM | 52.7 nM
23 | UUCAUCAAUGAAGGAUAUCUAUGUCCAACAUGAGGAUCACCCAUGUUGAGGAUCACCUAUGUAAAGGAGAAGGUUAAUAUAACU | 6.96 nM | 6.42 nM | – | –
24 | AGCAUGCUAGGAUAUACGGGACAUUAGGGUUCGUUGUAUGGACAUGAGGAUCACCCAUGUAGAAGGAGCGUGCA | – | – | 28 nM | 99.8 nM
25 | UUACACUUGAGGGUCUCCCUUGACAUGAGGAUCACCCAUGUGCAGGAUAUACGUGUGAUGGUAUAGUAGAAGGGCACUCUAUGU | – | – | 23 nM | 29.7 nM
26 | AGUGUGUUAGGAUAUCGCAUAUGCUGGAGGAGGUGGAGUUACGAGAAGGAACAUGAGGAUCACCCAUGUAGGAC | – | – | 28.2 nM | 26.5 nM
27 | CUCUUGGCAGGAUAUGCUCUUUUAGACAUGAGGAUCACCCAUGUGCUCAUUCCUUCUUUUGCAGAAGGGCCUUAAC | – | – | 73 nM | 54.7 nM
28 | CGCUAUUACAUGAGGAUCACCCAUGUAUAUAUUGUAUUUUCGUAGGAUAUGCAGAAGAUUAAAGUGCAGAAGGACGUAAUAGCG | 29.1 nM | 7.48 nM | – | –
29 | UUGGUUGUCGUAGGAUAUGUAGGAUAUUCCUACAUGAGGAUCACCCAUGUUCGCAUGGAAGAAGGACAGAAUGACGAUGACCAG | 1110 nM | 27.1 nM | – | –
30 | GUGCAAACAUGAGGAUAUGUAUUAAAUAAUAAUACAGAAGGCAUGUCAAAUGACAUGAGGAUCACCCAUGUUGGCAAAAUGCGC | 144 nM | 29.7 nM | – | –
31 | CUUUUGUGAGGAUAUCAUUAGUAAAUAAAUAAAAUUACUACUGAGAAGGCACAUGAGGAUCACCCAUGUUCCUC | – | – | 33.9 nM | 159 nM
32 | GUCAGCUCGUGAGGAUAUACAUGUGCUGGAGACAGCACUAAAGUUUUCACAUGAGGAUCACCCAUGUAGAAGGCACGAGCUGAU | – | – | 15.4 nM | 36 nM
33 | GGAUCGCAAGAAGAUCCAAUACGAACAUGAGGAUCACCCAUGUAGGAUAUGCUAGAAGAAGAGUAGCAGAAGGACAUGUGCCUU | – | – | 9.79 nM | 42.7 nM
34 | UAAAUACAUGAGGAUCACCCAUGUCAAAAGACAUGAGGAUAUGUACAGACUUCGGUCUGUACAGAAGGCAUGAAAA | 680 nM | 55.4 nM | – | –
35 | UUAUACGUUGAGGAUAUGCGAAUAAGUAUAGUUGCAGAAGGCGAUACAUGAGGAUCACCCAUGUUCAUGGACAU | – | – | 126 nM | 180 nM
36 | CGGCGCUGUUGAGAGGAUAUGCGGUGAUGGACAUGAGGAUCACCCAUGUUAGCGAUAGCAUUACGGUAGAAGGCUCUACAGCUGC | 17.9 nM | 14.1 nM | – | –
37 | GGUGCUAUGUAGAAGGCAGAUCUGAUUCAGAUCUGAGGAUAUACAUGAGGAUCACCCAUGUUAAGCACCAGCACGAGAGUGCAA | – | – | 6.49 nM | 11.2 nM
38 | AAAACAGCGCGUCCCGCGCCAACUACAGAAGGCCAACAUGAGGAUCACCCAUGUACAAACUAGAUGGAGGAUAUGUAGGUUCUA | 6.35 nM | 4.5 nM | – | –

Row | Sequence | apparent Kd [1] | apparent Kd [2] | apparent Kd [3] | apparent Kd [4]
39 | CGCUCAAUUCUUUAGGUUAGAAUCAGAAGGCGUAACAUGAGGAUCACCCAUGUAUAGAAGUGUAACGAGGAUAUGAAUUGAGCG | – | – | 8.86 nM | 8.25 nM
40 | CUCAUGUGAGGAUAUGUGAUCUGCUUUCUGUGUAGAUGAUCACAGAAGGCACAUGAGGAUCACCCAUGUAGAUC | – | – | 70.5 nM | 29.6 nM
41 | AAAACCUCAUGAGGAUAUCCAACAUGAGGAUCACCCAUGUUAGUCUCAGUACUAGGUACUUGAGAGGAGAAGGCAUGCCAGGGC | 123 nM | 36.2 nM | – | –
42 | UUAUAUAGUGUGAGGAUAUGCUGGUCCUUGGAUCAGCAGAAGGCACAUGAGGAUCACCCAUGUAGUUUAUUUUA | – | – | 29 nM | 129 nM
43 | AAUAAGUCAGGAUAUACUAUGUCAGGAGAGAGACUGACUAUGUAGAAGGGACAUGAGGAUCACCCAUGUAAUAA | – | – | 28.6 nM | 35.9 nM
44 | AAGAAGGACGCAGGAUAUCCAGGACCUCCCGCAGGAGAAGGGCGAGACAUGAGGAUCACCCAUACAUGAGGAUCACCCAUGUAG | – | – | 17.3 nM | 18.4 nM
45 | GUUUCACAUGAGGAUCACCCAUGUGAGGAUAUCUAUUUGUUAACCGUAGUUAAUAGAUAGAGAAGGCGCGUGAU | – | – | 69 nM | 74.5 nM
46 | AAUAAUCAGUAAGGAUAUACUAGCGAUUAGCUUGUAGAAGGUACAGUCUUAUGUAUAACAAAUUAACAUGAGGAUCACCCAUGU | 9.19 nM | 7.65 nM | – | –
47 | GGUCAGCUAGGAUAUACAUGAGGAUCACCCAUGUACUGACCCAUGCGGGAGUCCGCAUGUAGAAGGAGCAAAAU | – | – | 20.9 nM | 22.6 nM
48 | UUAUUAGCAGGAUAUAUCCGGGAUAACAUGAGGAUCACCCAUGUGACCGCUUGAUAUCCUAUAGAAGGGCUUUAUU | – | – | 19.9 nM | 31.4 nM
49 | UAAAUGUGAGGAUAUUCGAAUAACUCGGAGACGAGUUGUUCGGAGAAGGCACAUGAGGAUCACCCAUGUUCCUU | – | – | 22.5 nM | 216 nM
50 | CCUCUGUUAGGAUAUCUUUUGUUCGCCGUAGGUCGGAUCAUGGAGAAGGGACAUGAGGAUCACCCAUGUUUACC | – | – | 29.7 nM | 56.2 nM
51 | GAUCAACAUGAGGAUCACCCAUGUGAGGAUAUGAUACUAUGUACUUCGGUACAUAGUAUCAGAAGGCAUGUAAA | – | – | 50.1 nM | 42.5 nM
52 | AAACAGGCAGGAUAUACAUGAGGAUCACCCAUGUGCAUAAACUGGCUGCGUCCGAAUCGUAGAAGGGCCUGCAU | – | – | 502 nM | 126 nM
53 | GGUGCGUAUGUGAGGAUAUGCUGGUCCUUGGGUCGGCAGAAGGCACAUGAGGAUCACCCAUGUGGUGUCGUUCC | – | – | 86.2 nM | 86.5 nM
54 | UGAUCUUACAUGAGGAUCACCCAUGUAGGCCUGUAACUAACCAGAAGGCACGUAGAGUAAAACAGUGAGGAUAUGGAUGACGUA | 22.4 nM | 9.35 nM | – | –
55 | GUGACGAAUGUAGGAUAUGCUGAGGAAUACUCAGCAGAAGGACAUGAGGAUCACCCAUGUCAUCCUAAUAAUAAAUAACGUCAC | – | – | 12.3 nM | 17.4 nM
56 | AGCGGCGCGGGCCACCGCAAAACCAGAAGGACAUGAGGAUCACCCAUGUAACAAAACAGGGCGGUGUAGGAUAUGGCAGACCCA | – | – | 10.3 nM | 11.8 nM
